High-throughput results: PubChem BioAssay, several laboratories
An excerpt weighted towards active compounds, which were near 1.9% of everything screened.
UHRF1 MBD2 ctr: human UHRF1 methylated DNA binding inhibitors | inhibition, % at 4.4 µM | Q96T88 | UHRF1 binding to methylated oligo, TR-FRET | AID 687016 | hit rate 0.75% among 370,000; in the data active = inhibition above about 21%;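 also: UHRF1 SRA domain binding a hemimethylated CpG hairpin DNA probe; 0% = median of test compound wells and 100% = reference inhibitor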
TDP2 absorb: blocks human TDP2 phosphodiesterase activity; O95551; inhibition, % at 12.8 µM; AID 720702; recombinant TDP2, T5PNP hydrolysis, p-nitrophenol absorbance 415 nm; hit rate 0.34% among 370,000;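 active = inhibition above the mean of all tested compounds plus 3 SD, set per campaign, cut at about 25% in these data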;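 also: 0% = DMSO with enzyme and 100% = buffer with substrate but no TDP2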
Target sequence (O95551 whole entry, looked up): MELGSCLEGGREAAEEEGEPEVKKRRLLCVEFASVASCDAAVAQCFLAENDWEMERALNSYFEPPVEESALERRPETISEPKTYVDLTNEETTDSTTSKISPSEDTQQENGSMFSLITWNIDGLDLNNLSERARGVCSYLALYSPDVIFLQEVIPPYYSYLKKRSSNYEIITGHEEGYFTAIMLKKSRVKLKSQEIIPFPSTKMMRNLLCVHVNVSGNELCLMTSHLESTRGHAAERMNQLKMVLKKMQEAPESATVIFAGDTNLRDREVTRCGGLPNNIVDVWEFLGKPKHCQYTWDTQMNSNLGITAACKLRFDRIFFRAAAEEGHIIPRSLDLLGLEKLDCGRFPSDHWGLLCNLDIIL
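System – recombinant human TDP2 · Amount – 120 nM TDP2 per well · Buffer or medium – Mg2+-containing Tris-HCl buffer, pH 7.5 · Reagent – T5PNP substrate, 5 mM · Dosing – 12.8 µM single point, 1% DMSO · Incubation – 2 h at 37 °C · Measured by – epi absorbance · Read-out basis – percent inhibition · Benchmarks – high control without enzyme, low control DMSO plus TDP2 · Repeats – singlicate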
NSD2 HMT inh: inhibitors of human histone methyltransferase NSD2; AID 743445; NSD2 peptide methylation, AlphaScreen, 120 min; inhibition, % at 12.5 µM; O96028; hit rate 0.54% among 310,000; in the data active = inhibition above about 50%
MBD2 DNA inh: MBD2-methylated oligo binding inhibition; Q9UBB5; TR-FRET, MBD2 binding to methylated oligonucleotide; inhibition, % at 4.4 µM; hit rate 0.31% among 370,000; AID 686964; in the data active = inhibition above about 13%
Target sequence (Q9UBB5 whole entry, looked up): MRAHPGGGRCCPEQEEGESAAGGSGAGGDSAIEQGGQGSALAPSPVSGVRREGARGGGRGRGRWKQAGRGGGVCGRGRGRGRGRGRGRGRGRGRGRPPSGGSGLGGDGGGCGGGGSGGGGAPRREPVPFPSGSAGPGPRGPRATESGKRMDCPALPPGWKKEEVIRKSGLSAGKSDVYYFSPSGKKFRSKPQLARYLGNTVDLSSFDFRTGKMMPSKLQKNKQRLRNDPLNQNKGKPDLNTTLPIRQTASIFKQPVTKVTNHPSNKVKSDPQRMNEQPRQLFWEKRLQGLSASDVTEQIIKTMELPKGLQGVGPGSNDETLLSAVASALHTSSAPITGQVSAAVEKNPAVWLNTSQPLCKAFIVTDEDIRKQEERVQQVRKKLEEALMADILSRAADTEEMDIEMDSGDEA
CASP6 VEID inh: blocks human caspase-6 cleavage activity; purified caspase-6, Z-VEID-R110 cleavage fluorescence; inhibition, % at 12.5 µM; hit rate 0.53% among 350,000;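 active = mean inhibition across replicates at least about 35%, with every replicate also reaching that limit, limit read from the data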;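 also: 0% = median of neutral control wells and 100% = no fluorescence left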
LEDGF integ inh: blocks HIV-1 LEDGF/p75-dependent DNA integration | TR-FRET IN-LEDGF/p75 DNA integration, Eu/Cy5 | hit rate 0.64% among 370,000 | AID 743269 | inhibition, % at 3.7 µM;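 active = inhibition above the screen-wide mean plus 3 SD, cut at about 13% in these data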;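 also: signal is the Cy5 over europium emission ratio at 671 and 618 nm; 0% = plate median of compound wells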
IN multimer up: counter-screen for LEDGF/p75 integration inhibitors: HIV-1 integrase multimerization activators; shares compounds with LEDGF integ inh; TR-FRET HIV-1 integrase multimerization, biochemical; activation, % at 7.7 µM; hit rate 17% among 2,000; in the data active = activation above about 8.9%
TR-FRET interf: TR-FRET optical interference, LEDGF/p75 integration counter-screen; shares compounds with LEDGF integ inh; TR-FRET optical interference counterscreen, HIV-1 IN multimerization; inhibition, % at 7.7 µM; 2,000 tested, under 10 active;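 active = inhibition above the mean over all tested compounds plus 3 SD, which no compound reached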;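 also: 0% = integrase with antibodies and DMSO and 100% = antibodies without integrase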
IN-LEDGF confirm: confirmation of HIV-1 LEDGF/p75-dependent integration inhibitors; shares compounds with LEDGF integ inh; TR-FRET LEDGF/p75-dependent HIV-1 integration, biochemical; inhibition, % at 3.7 µM; hit rate 36% among 2,000; AID 1053136; in the data active = inhibition above about 14%
Numbers without * were called inactive; / = not tested or not shown.

SMILES	UHRF1 MBD2 ctr	TDP2 absorb	NSD2 HMT inh	MBD2 DNA inh	CASP6 VEID inh	LEDGF integ inh	IN multimer up	TR-FRET interf	IN-LEDGF confirm
CC1(C)Cc2cccc(OC(=O)NCCc3ccc(F)cc3)c2O1	-2.0	-2.1	/	-0.5	1.6	14.9*	1.0	-5.2	-11.4
CCOC(=O)NC1(NC2CCCCC2)Oc2ccccc2O1	4.6	-0.4	7.4	-0.3	11.4	21.8*	-1.3	6.5	-2.1
O=C(c1cnccn1)N1CC(=O)N2[C@H](CO)[C@H](c3ccc(/C=C/c4ccccc4)cc3)[C@@H]2C1	/	/	/	/	0.5	/	/	/	/
COCC#Cc1ccc(CC[C@H]2O[C@H]3CC[C@H](CO)O[C@H]3C[C@H]2n2cc(C3(O)CCCC3)nn2)cc1	/	/	/	/	4.8	/	/	/	/
Cc1ccc(-c2ccc3c(c2)O[C@H](CN(C)Cc2cccc(C(=O)O)c2)[C@H](C)CN([C@@H](C)CO)S3(=O)=O)cc1	/	/	/	/	1.2	/	/	/	/
CN(C)CC(=O)N1[C@H](C#N)[C@H](c2ccccc2-c2ccccc2F)[C@@H]1CO	/	/	/	/	3.5	/	/	/	/
Cc1ccc(N=Cc2cccc(O)c2O)c(C)c1	-2.7	10.8	2.9	-6.5	/	30.9*	0.5	-2.7	74.6*
Cc1ccc(S(=O)(=O)/N=C(/Nc2cccc(O)c2)c2ccccc2)cc1	-1.9	0.5	0.8	0.9	1.6	36.7*	1.9	-9.8	2.1
CCCn1c(NC(=O)c2ccccc2)nc(Cc2ccccc2)c1Cc1ccccc1	-0.1	-1.4	/	1.9	/	14.8*	1.6	-8.2	25.0*
Cc1ccc(Nc2ccc(NCc3ccccc3)nn2)cc1C	7.5	0.0	0.8	1.7	/	46.9*	1.5	-7.5	-3.9
CN(C(=O)COC(=O)c1cncc(Br)c1)C1CCCCC1	3.1	8.5	0.4	7.0	3.4	16.4*	-2.2	7.7	-3.1
CN(C)C(=O)c1ccc(-c2ccc3c(c2)[C@H]2[C@H](CCN2C(=O)c2cnccn2)[C@H](CO)N3)cc1	/	/	/	/	3.8	/	/	/	/
CCOC(=O)C1=C(O)/C(=C\c2ccc(CNS(=O)(=O)c3ccc(Br)cc3)o2)N=C1C	5.2	-3.3	0.8	-2.0	/	21.8*	3.0	-10.8	-3.1
O=C(O)c1ccc(OCc2ccc(C(=O)O)o2)cc1	1.1	16.5	2.9	-3.7	27.7	-1.4	/	/	/
CC1=CC2(CO)C(=O)[C@]3(CO3)[C@H]1[C@H]1[C@]2(C)C=C(CO)C(=O)[C@]12CO2	/	/	/	/	-3.4	/	/	/	/
O=c1cc(-c2ccccc2)oc2cc(O)c(O)c(O)c12	11.7	7.5	/	8.2	43.7*	29.9*	5.3	-26.6	25.8*
Cc1nc(NC(=O)COC(=O)/C=C/c2ccco2)c(Cl)cc1Cl	19.3	-9.1	1.5	-2.3	49.5*	32.9*	1.9	-6.7	-0.3
COC(=O)c1ccc2nc(-c3ccc(C)cc3)c(Cc3ccccc3)n2c1	9.8	0.8	/	2.8	0.6	13.6*	8.7	-27.9	-2.2
CCCCOCCCNC(=O)C[C@H]1C[C@@]2(C(=O)OC)C(=C[C@H](C(C)(C)C)O[C@@H]2C)N(Cc2ccc(Cl)cc2Cl)C1=O	-1.3	-0.6	/	-6.1	/	19.9*	0.5	-1.7	-7.0
O=C1COc2ccc(S(=O)(=O)CCC(=O)N3CCN(c4cccc(Cl)c4)CC3)cc2N1	-2.1	-10.1	-0.4	0.2	-0.2	-2.5	/	/	/
O=C1NC(=O)/C(=C\c2ccc(O)cc2O)S1	9.8	4.4	102.2*	2.2	86.8*	19.9*	48.4*	-243.5	66.2*
Nc1nc(SCc2nc(-c3ccccc3)no2)[nH]c(=O)c1-c1ccccc1	-0.3	8.2	2.2	2.5	-3.7	2.3	/	/	/
Cc1cc(C)n(C)c(=O)c1C#N	-3.0	11.6	-1.5	-1.6	-0.9	0.0	/	/	/
C=CCc1cc(C=Nc2ccc(N3CCOCC3)cc2)cc(OCC)c1O	1.8	23.7	2.1	-2.6	3.1	24.6*	4.7	-16.8	-14.2
C[C@@H]1CN([C@@H](C)CO)C(=O)Cc2cc(NC(=O)Nc3ccc(C(F)(F)F)cc3)ccc2O[C@@H]1CN(C)C(=O)Nc1ccc(C(F)(F)F)cc1	/	/	/	/	0.9	/	/	/	/
SMILES	UHRF1 MBD2 ctr	TDP2 absorb	NSD2 HMT inh	MBD2 DNA inh	CASP6 VEID inh	LEDGF integ inh	IN multimer up	TR-FRET interf	IN-LEDGF confirm
Cc1ccccc1N1CCN(Cc2ccc([N+](=O)[O-])o2)CC1	-2.8	5.7	5.6	-1.5	8.0	-1.0	/	/	/
COc1cc2[nH]c3c(Cl)ncnc3c2cc1OC	2.6	1.8	-1.4	3.4	/	1.5	/	/	/
Cc1ccc(C(=O)NNC(=O)C2CCN(c3nccc(C)n3)CC2)cc1	3.8	5.3	-2.1	3.6	/	18.4*	0.3	-1.3	-5.8
Nc1ccc(O)cc1C(=O)OCC(=O)c1ccc(C2CCCCC2)cc1	-1.9	7.3	17.2	4.8	/	15.0*	0.0	0.1	-0.3
CN(C)C(=O)[C@@H]1[C@@H](CO)[C@@H]2Cn3c(ccc(C4=CCCC4)c3=O)[C@H]1N2Cc1cccnc1	/	/	/	/	-5.6	/	/	/	/
COc1c(O)cc2oc(-c3ccc(O)cc3)cc(=O)c2c1O	-5.9	4.3	/	-1.0	3.8	-2.5	/	/	/
Cc1ccc(S(=O)(=O)N[C@H]2CC[C@H](CCNC(=O)Nc3ccc(Cl)cc3)O[C@@H]2CO)cc1	/	/	/	/	-1.8	/	/	/	/
C=CCc1c(C)nc(-c2ccccc2)nc1N/N=C/c1ccccc1	-3.8	-3.7	-2.3	1.8	0.1	53.2*	-1.1	5.3	24.7*
O=C(c1ccncc1)N1C[C@@H]2N[C@H](C1)C2c1ccc(-c2cccnc2)cc1 (some centres not stated)	/	/	/	/	-1.8	/	/	/	/
CN(C)c1ccc(N=Cc2cccn2C)cc1	2.9	25.2*	/	-14.2	1.1	22.5*	1.7	-8.6	10.3
COc1cccc(/C=N/NC(=O)CCc2n[nH]c(=O)[nH]c2=O)c1O	-3.6	-3.0	-3.3	-4.2	/	-5.2	/	/	/
Oc1ccc(C=Nc2ccc(N3CCOCC3)cc2)c(O)c1	-2.6	11.8	2.7	-2.6	/	19.5*	19.2*	-96.5	23.4*
FC(F)(F)c1ccccc1/C=N/Nc1ccccn1	-1.6	1.4	-2.0	2.6	2.7	0.2	/	/	/
Clc1ccccc1-c1ccc(CN2CCN(c3ccccc3)CC2)o1	0.2	-0.7	5.9	0.6	/	31.3*	-0.1	0.8	-0.2
C[C@@H]1CCCCO[C@H](CN(C)S(=O)(=O)c2ccc(Cl)cc2)[C@@H](C)CN([C@@H](C)CO)C(=O)c2cc(NC(=O)c3ccccc3)ccc2O1	/	/	/	/	-1.4	/	/	/	/
